# High-throughput results: PubChem, several laboratories
# Hits are enriched below; roughly 2.2% of the tested compounds scored in any of these assays.
# Runt-SMMHC FRET = blocks binding of human RUNX1 Runt domain to CBFb-SMMHC. Q01196+Q13951. hit rate 0.74% among 220,000. inhibition, % at 20 µM. Cerulean-Runt/Venus-CBFb-SMMHC FRET ratio 530/480, 1 h;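 active means mean inhibition across duplicate retests at 20 µM reaching about 50%, limit read from the data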;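 further: 0% = DMSO wells and 100% = wells with excess untagged CBFb-SMMHC; inhibitors lower the FRET ratio by blocking Runt binding to CBFb-SMMHC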
# Target sequence (Q01196 whole entry, looked up, the tested form may be a part): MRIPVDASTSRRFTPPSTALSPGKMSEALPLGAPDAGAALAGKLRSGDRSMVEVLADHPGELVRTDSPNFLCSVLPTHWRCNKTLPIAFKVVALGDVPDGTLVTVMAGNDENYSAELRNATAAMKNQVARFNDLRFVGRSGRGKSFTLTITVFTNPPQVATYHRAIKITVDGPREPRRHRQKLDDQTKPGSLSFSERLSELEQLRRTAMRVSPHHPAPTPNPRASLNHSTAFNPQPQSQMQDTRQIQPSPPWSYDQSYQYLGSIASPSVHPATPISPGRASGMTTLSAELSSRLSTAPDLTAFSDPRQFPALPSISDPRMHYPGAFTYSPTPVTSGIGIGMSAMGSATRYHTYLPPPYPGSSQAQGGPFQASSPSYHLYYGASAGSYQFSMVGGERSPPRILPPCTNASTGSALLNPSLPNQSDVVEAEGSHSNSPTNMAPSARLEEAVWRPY
# Target sequence (Q13951 whole entry, looked up, the tested form may be a part): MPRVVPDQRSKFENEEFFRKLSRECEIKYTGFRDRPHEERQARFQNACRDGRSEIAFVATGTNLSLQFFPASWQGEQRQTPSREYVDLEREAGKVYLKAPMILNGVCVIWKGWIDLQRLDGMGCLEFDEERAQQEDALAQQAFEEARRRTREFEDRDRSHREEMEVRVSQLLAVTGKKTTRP
# Hck-Nef inh = human Hck-Nef kinase inhibition; P08631; Recombinant Hck-YEEI plus Nef, Z-Lyte FRET kinase assay; AID 463187; inhibition, % at 20 µM; hit rate 0.68% among 220,000;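 active means Hck-Nef kinase inhibition above about 50%, limit read from the data; inactive means inhibition below that limit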;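 further: 0% = DMSO with Hck plus Nef and 100% = Hck alone without Nef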
# 14-3-3 Bad inh = disrupts binding of bovine 14-3-3 zeta to phospho-Bad peptide. P63103. TR-FRET 14-3-3zeta/Dy647-pBad peptide displacement, 1 h. inhibition, % at 21.7 µM. hit rate 0.71% among 220,000. AID 781;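 active means inhibition above about 70%, limit read from the data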;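 further: 0% = full 14-3-3 plus peptide FRET controls and 100% = background without 14-3-3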
# Tb hexokinase = T. brucei hexokinase 1 inhibition. recombinant TbHK1, G6PDH-coupled NADH A340. inhibition, % at 10 µM. hit rate 0.11% among 220,000;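 active means inhibition of 50% or more in the single-dose primary screen; inactive means inhibition below 50%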
# RanGTP-Impb inh = disruptors of Ran-importin-beta complex formation – biochemical, FRET, CFP-Ran, YFP-importin-beta, homogeneous, primary screen | hit rate 1.1% among 300,000 | cell-free CFP-Ran/YFP-importin-beta FRET ratio | inhibition, % (test concentration not listed);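 active means more than half of the replicate wells show a fall in the fluorescence ratio signal beyond about 16%, limit read from the data, passing the limit was not always enough; inconclusive means exactly half of the replicate wells pass the set limit; inactive means fewer than half of replicates pass the limit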;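 further: 0% = DMSO wells and 100% = Ran loaded with GDP instead of GTP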
# Runt-CBFb FRET = inhibitors of human RUNX1 Runt domain binding to CBFb | Q01196+Q13951 | Cerulean-Runt/Venus-CBFb FRET ratio 530/480, 1 h | inhibition, % at 20 µM | hit rate 0.46% among 220,000;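 active means inhibition over about 50% at 20 µM in the single-dose screen, limit read from the data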;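 further: 0% = DMSO wells and 100% = excess unlabeled CBFb competitor control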
#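 Assay system: Cerulean-Runt domain / Medium: Tris 50 mM pH 7.5, KCl, K2SO4, 0.01% BSA / Timing: protein complex preformed 1 h, compound exposure 1 h, room temperature, dark / Measured by: FRET, excitation 422 nm, emission at 530 and 480 nm / Evaluation: loss of energy transfer signal / Control set: 5 µM unlabeled CBFb as full-inhibition high control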
# RUNX1 CBFb TR = Runt-CBFb binding inhibition; shares compounds with Runt-CBFb FRET; TR-FRET RUNX1 Runt domain-CBFb binding; inhibition, % at 20 µM; hit rate 20% among 480; AID 1502; in the data active means inhibition above about 40%
# Numbers without * were called inactive; ? = inconclusive; . = no result shown.
SMILES,Runt-SMMHC FRET,Hck-Nef inh,14-3-3 Bad inh,Tb hexokinase,RanGTP-Impb inh,Runt-CBFb FRET,RUNX1 CBFb TR
CC(C)S(=O)(=O)C1=NSC2=NC(=O)/C(=C\c3ccc(-c4cccc(C(=O)O)c4)o3)C(=N)N21,66,30,9,-8,.,60*,21
Cc1cccn2c(=O)c(C=Nc3ccccc3)c(NCc3ccco3)nc12,8,6,-4,-13,7,3,.
CC(=O)Nc1ccc(Nc2nc(C)nc3c2oc2ccccc23)cc1,1,0,-1,-46,-1,2,.
CCOC(=O)c1c(N)n(-c2ccc(N)cc2)c2nc3ccccc3nc12,6,-5,9,-22,0,1,.
Cc1c(C2C(C#N)=C(N)N(c3ccccc3C#N)C3=C2C(=O)CCC3)cnn1C (stereo not given),-13,4,-21,21,-3,2,.
O=C1CCc2cc(NS(=O)(=O)c3cc(F)ccc3F)cc3c2N1CC3,.,.,.,.,0,.,.
CCOC(=O)c1sc(Nc2nc3c(F)cccc3s2)cc1C,148*,29,0,-35,10,98*,-4
CCCOc1ccc(C(=O)CCC(=O)OCC(=O)N2CC(=O)Nc3ccccc32)cc1,1,2,-1,-7,8,-7,.
Cc1cc(C)c(NC(=S)NCC2CCN(C(C)c3ccccc3)C2)c(C)c1 (stereo not given),45,-54,-12,1,5,54*,36
COc1ccc(C2=CC(=O)C=CC2=O)cc1,86*,70*,37,29,0,68*,35
CC(c1ccccc1C(O)c1ccccc1)N(C)C (stereo not given),0,1,13,1,3,57*,-14
COc1ccccc1C(=O)NC1CC(C)(C)NC(C)(C)C1,.,.,.,.,-3,.,.
Cc1ccc(C(=O)Nc2nnc(CC(=O)N/N=C/c3ccc(O)c(O)c3)s2)cc1,.,.,.,.,4,.,.
CCN(CC)N=Nc1ccc(S(=O)(=O)Nc2nc(C)cc(C)n2)cc1,.,.,.,.,4,.,.
C/C(=N\NC(=O)c1cc(C2CC2)nc2ccccc12)c1ccc(O)cc1O,.,.,.,.,0,.,.
CCOC(=O)c1c(/N=C/N(C)C)sc(/C=N/Nc2ccccc2)c1-c1ccc(Cl)cc1,119*,6,17,-1,-39,58*,-12
COc1ccc(CCNC(=O)C2CCN(S(=O)(=O)c3cccc4nsnc34)CC2)cc1OC,-2,0,2,6,5,81*,-6
Cc1ccc(S(=O)(=O)c2cc3c(=O)n4ccccc4nc3n(CC3CCCO3)c2=N)cc1C (stereo not given),106*,4,-3,-12,154*,98*,29
COc1cccc(C(=O)Nc2ccccc2NC(=O)c2cccc(OC)c2)c1,.,.,.,.,0,.,.
N#C/C(=C\c1cccs1)c1nc2ccccc2[nH]1,-3,-4,2,-9,1,1,.
CCCS(=O)(=O)N1CCCC(C(=O)NCCCN(C)c2ccccc2)C1 (stereo not given),2,2,.,-2,1,57*,8
CN1CCN(C(=O)c2cc3c(ccc4ccccc43)oc2=O)CC1,42,12,20,-25,4,12,.
Cc1ccc2nccc(C(=O)N3CCCC(Nc4ccc(C)c(C)c4)C3)c2c1 (stereo not given),.,.,.,.,5,.,.
NC1=C(O)C(=O)C(c2ccccc2)O1 (stereo not given),-6,0,-2,-3,7,2,.
Cc1cccc(CNC(=O)CCc2nnc(C3CCCCC3)o2)c1,1,-5,2,-7,9,-2,.
c1cc2c(cc1-c1csc(NNC3=NCCCCC3)n1)OCCO2,71*,35,-11,-6,-2,60*,35
